Tests used:
[1] = tested on: HEK-293T; test: Cytotoxicity against HEK293T cells at 10 uM after 48 hrs; type: cell-based; conditions: human
Outline: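 HEK 293T cells incubated 48 h with compound at final 10 μM under the antiviral culture conditions, without virus. Viability read with a cell proliferation assay kit.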

[2] = Retention time of the compound by HPLC analysis; type: physicochemical
[3] = tested on: Human immunodeficiency virus 1; test: Antiviral activity against wild type HIV1 infected in HEK293T cells transfected with plasmid VSV-G/pNL4-3.luc.R-E- assessed as inhibition of viral replication after 48 hrs by luciferase reporter gene assay; type: functional, organism-based, HEK-293T; conditions: Human immunodeficiency virus 1, HEK-293T, 48 h; read-out: IC50
Outline: (§1)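 VSV-G-pseudotyped single-cycle virus: VSVG plasmid plus env-deficient pNL4-3.luc.R⁻E⁻ vector (wild type or RT-mutant) co-transfected into HEK 293T by calcium phosphate. Medium changed at 16 h, supernatant collected 48 h post-transfection, normalised by p24 ELISA to 0.2 ng p24/mL. HEK 293T targets seeded a day ahead; compound added 15 min before virus. Cells lysed 48 h post-infection, luciferase read. IC50 from dose–infectivity curves.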

[4] = tested on: Human immunodeficiency virus 1; test: Antiviral activity against HIV1 infected in 293T cells assessed as time of 50% failure; type: functional
[5] = tested on: Human immunodeficiency virus 1; test: Antiviral activity against HIV1 harboring reverse transcriptase Y181C mutant infected in HEK293T cells transfected with plasmid VSV-G/pNL4-3.luc.R-E- assessed as inhibition of viral replication after 48 hrs by luciferase reporter gene assay relative HIV1; type: functional, HEK-293T
[6] = tested on: Human immunodeficiency virus 1; test: Antiviral activity against HIV1 harboring reverse transcriptase K103N mutant infected in HEK293T cells transfected with plasmid VSV-G/pNL4-3.luc.R-E- assessed as inhibition of viral replication after 48 hrs by luciferase reporter gene assay relative HIV1; type: functional, HEK-293T
[7] = tested on: Human immunodeficiency virus 1; test: Antiviral activity against HIV1 harboring reverse transcriptase K103N mutant infected in HEK293T cells transfected with plasmid VSV-G/pNL4-3.luc.R-E- assessed as inhibition of viral replication after 48 hrs by luciferase reporter gene assay; type: functional, organism-based, HEK-293T; outline: as §1
[8] = tested on: Human immunodeficiency virus 1; test: Antiviral activity against HIV1 harboring reverse transcriptase Y181C mutant infected in HEK293T cells transfected with plasmid VSV-G/pNL4-3.luc.R-E- assessed as inhibition of viral replication after 48 hrs by luciferase reporter gene assay; type: functional, organism-based, HEK-293T; outline: as §1
[9] = tested on: Human immunodeficiency virus 1; test: Antiviral activity against HIV1 harboring reverse transcriptase Y188L mutant infected in HEK293T cells transfected with plasmid VSV-G/pNL4-3.luc.R-E- assessed as inhibition of viral replication after 48 hrs by luciferase reporter gene assay relative HIV1; type: functional, HEK-293T
[10] = tested on: Human immunodeficiency virus 1; test: Antiviral activity against HIV1 harboring reverse transcriptase K103N/G190A double mutant infected in HEK293T cells transfected with plasmid VSV-G/pNL4-3.luc.R-E- assessed as inhibition of viral replication after 48 hrs by luciferase reporter gene assay; type: functional, organism-based, HEK-293T; outline: as §1
[11] = tested on: Human immunodeficiency virus 1; test: Antiviral activity against HIV1 harboring reverse transcriptase K103N/P225H double mutant infected in HEK293T cells transfected with plasmid VSV-G/pNL4-3.luc.R-E- assessed as inhibition of viral replication after 48 hrs by luciferase reporter gene assay; type: functional, organism-based, HEK-293T; conditions: hek-293t; outline: as §1
[12] = tested on: Human immunodeficiency virus 1; test: Antiviral activity against HIV1 harboring reverse transcriptase […]/K103N double mutant infected in HEK293T cells transfected with plasmid VSV-G/pNL4-3.luc.R-E- assessed as inhibition of viral replication after 48 hrs by luciferase reporter gene assay; type: functional, organism-based, HEK-293T; outline: as §1
[13] = tested on: Human immunodeficiency virus 1; test: Antiviral activity against HIV1 harboring reverse transcriptase K103N/G190A double mutant infected in HEK293T cells transfected with plasmid VSV-G/pNL4-3.luc.R-E- assessed as inhibition of viral replication after 48 hrs by luciferase reporter gene assay relative HIV1; type: functional, HEK-293T
[14] = tested on: Human immunodeficiency virus 1; test: Antiviral activity against HIV1 harboring reverse transcriptase K103N/P225H double mutant infected in HEK293T cells transfected with plasmid VSV-G/pNL4-3.luc.R-E- assessed as inhibition of viral replication after 48 hrs by luciferase reporter gene assay relative HIV1; type: functional, HEK-293T
[15] = tested on: Human immunodeficiency virus 1; test: Antiviral activity against HIV1 harboring reverse transcriptase Y188L mutant infected in HEK293T cells transfected with plasmid VSV-G/pNL4-3.luc.R-E- assessed as inhibition of viral replication after 48 hrs by luciferase reporter gene assay; type: functional, organism-based, HEK-293T; outline: as §1
[16] = tested on: Human immunodeficiency virus 1; test: Antiviral activity against HIV1 harboring reverse transcriptase […]/K103N double mutant infected in HEK293T cells transfected with plasmid VSV-G/pNL4-3.luc.R-E- assessed as inhibition of viral replication after 48 hrs by luciferase reporter gene assay relative HIV1; type: functional, HEK-293T
[17] = tested on: Human immunodeficiency virus 1; test: Antiviral activity against HIV1 harboring reverse transcriptase K103N/V108I double mutant infected in HEK293T cells transfected with plasmid VSV-G/pNL4-3.luc.R-E- assessed as inhibition of viral replication after 48 hrs by luciferase reporter gene assay relative HIV1; type: functional, HEK-293T
[18] = tested on: Human immunodeficiency virus 1; test: Antiviral activity against HIV1 harboring reverse transcriptase K103N/V108I double mutant infected in HEK293T cells transfected with plasmid VSV-G/pNL4-3.luc.R-E- assessed as inhibition of viral replication after 48 hrs by luciferase reporter gene assay; type: functional, organism-based, HEK-293T; conditions: hek-293t; outline: as §1
[19] = Human immunodeficiency virus 1, HEK-293T, 48 h

Row | SMILES | Activity [1] | Retention_time [2] | IC50 [3] | further results
1 | COc1ccc(CNc2nc(-c3ccc(OC)cc3)c(Cc3ccccc3)s2)cc1 | Non-toxic | 29.14 min | 0.31 µM | 
2 | COc1ccc(CNc2nc(-c3cc(OC)ccc3OC)c(Cc3ccccc3)s2)cc1 | Non-toxic | 18.55 min | 6.2 µM | 
3 | Cc1nnc(C(=O)NC(C)(C)c2nc(C(=O)NCc3ccc(F)cc3)c(O)c(=O)n2C)o1 [RALTEGRAVIR] |  |  |  | Time [4]: 12 h
4 | COc1ccc(-c2nc(NCc3c(Cl)cccc3Cl)sc2Cc2ccccc2)cc1 | Non-toxic | 7.67 min | 7.21 µM | 
5 | COc1ccc(-c2nc(NCc3ccc(O)c(OC)c3)sc2Cc2ccccc2)cc1 | Non-toxic | 14.86 min | 0.33 µM | 
6 | COc1ccc(CCNc2nc(-c3ccc(OC)cc3)c(Cc3ccccc3)s2)cc1 | Non-toxic | 36.91 min | > 10 µM | 
7 | COc1ccc(-c2nc(NCc3ccco3)sc2Cc2ccccc2)cc1 | Non-toxic | 19.65 min | 1 µM | 
8 | COc1ccc(-c2nc(NCc3ccccc3OC)sc2Cc2ccccc2)cc1 | Non-toxic | 34.78 min | 6.97 µM | 
9 | COc1ccc(CNc2nc(-c3ccc(OC)cc3)c(Cc3ccc(F)cc3)s2)cc1 | Non-toxic | 29.46 min | > 10 µM | 
10 | COc1ccc(-c2nc(NCc3cccc(OC)c3)sc2Cc2ccccc2)cc1 | Non-toxic | 27.45 min | 0.82 µM | 
11 | CCN(CC)c1nc(-c2ccc(O)cc2)c(Cc2ccccc2)s1 | Non-toxic | 19.11 min | 4.4 µM | 
12 | COc1ccc(-c2nc(NCc3ccc(N(C)C)cc3)sc2Cc2ccccc2)cc1 | Non-toxic | 33.97 min | 0.87 µM | fold change (FC) [5]: 82; fold change (FC) [6]: 76; IC50 [7, 19]: 65.7 µM; IC50 [8, 19]: 71.6 µM
13 | O=C1Nc2ccc(Cl)cc2[C@@](C#CC2CC2)(C(F)(F)F)O1 [EFAVIRENZ] | Non-toxic |  | 0.00084 µM | fold change (FC) [9]: 461.5; fold change (FC) [5]: 5.4; fold change (FC) [6]: 56; Time [4]: 8.8 h; IC50 ([10]; hek-293t): 0.056 µM; IC50 [11]: 0.16 µM; IC50 ([12]; hek-293t): 2.49 µM; fold change (FC) [13]: 538; fold change (FC) [14]: 154; IC50 ([15]; hek-293t): 0.48 µM; IC50 ([7]; hek-293t): 0.0588 µM; fold change (FC) [16]: 2394; fold change (FC) [17]: 79.8; IC50 ([8]; hek-293t): 0.00565 µM; IC50 [18]: 0.083 µM
14 | COc1ccc(CNc2nc(-c3ccc(OC)cc3)c(Cc3ccc([N+](=O)[O-])cc3)s2)cc1 | Non-toxic | 26.68 min | > 10 µM | 
15 | COc1ccc(-c2nc(NCc3ccc(O)cc3)sc2Cc2ccccc2)cc1 | Non-toxic | 16.52 min | 0.64 µM | fold change (FC) [5]: 10; fold change (FC) [6]: 13; IC50 [7, 19]: 8.38 µM; IC50 [8, 19]: 6.63 µM
16 | COc1ccc(-c2nc(NCc3ccc([N+](=O)[O-])cc3)sc2Cc2ccccc2)cc1 | Non-toxic | 28.54 min | 0.8 µM | 
17 | COc1ccc(-c2nc(NCc3cccnc3)sc2Cc2ccccc2)cc1 | Non-toxic | 10.25 min | 4.67 µM | 
18 | COc1ccc(CNc2nc(-c3ccc(Cl)cc3Cl)c(Cc3ccccc3)s2)cc1 | Non-toxic | 53.29 min | 0.14 µM | 
19 | CCN(CC)c1nc(-c2ccc(OC)cc2)c(Cc2ccccc2)s1 | Non-toxic | 29.77 min | 2.3 µM | 

Row | SMILES | Activity [1] | Retention_time [2] | IC50 [3] | further results
20 | Cc1ccnc2c1NC(=O)c1cccnc1N2C1CC1 [NEVIRAPINE] | Non-toxic |  | 0.031 µM | fold change (FC) [9]: >322; fold change (FC) [5]: 2152; fold change (FC) [6]: 519; Time [4]: 8.3 h; IC50 [10, 19]: > 10 µM; IC50 [11]: 5.48 µM; IC50 [12, 19]: 5 µM; fold change (FC) [13]: >322; fold change (FC) [14]: 177; IC50 [15, 19]: > 10 µM; IC50 ([7]; hek-293t): 16.1 µM; fold change (FC) [16]: 161; fold change (FC) [17]: 90; IC50 ([8]; hek-293t): 66.7 µM; IC50 [18]: 2.8 µM
21 | COc1ccc(-c2nc(NCc3ccc(C#N)cc3)sc2Cc2ccccc2)cc1 | Non-toxic | 20.01 min | 0.45 µM | 
22 | COc1ccc(Nc2nc(-c3ccccc3)c(Cc3ccccc3OC)s2)cc1 | Non-toxic | 3.18 min | > 10 µM | 
23 | COc1ccc(CNc2nc(-c3ccc(F)cc3)c(Cc3ccccc3)s2)cc1 | Non-toxic | 33.02 min | 1.21 µM | 
24 | Cc1cn([C@H]2C[C@H](N=[N+]=[N-])[C@@H](CO)O2)c(=O)[nH]c1=O [ZIDOVUDINE] |  |  |  | Time [4]: 7.7 h
25 | COc1ccc(-c2nc(NCc3ccc(F)cc3)sc2Cc2ccccc2)cc1 | Non-toxic | 29.67 min | 0.66 µM | 
26 | COc1ccc(CNc2nc(-c3ccccc3)c(Cc3ccc(C#N)cc3)s2)cc1 | Non-toxic | 17.21 min | 4.79 µM | 
27 | COc1ccc(-c2nc(NCc3ccc4ccccc4c3)sc2Cc2ccccc2)cc1 | Non-toxic | 72.49 min | 0.96 µM | 
28 | COc1ccc(-c2nc(NCc3cc([N+](=O)[O-])ccc3O)sc2Cc2ccccc2)cc1 | Non-toxic | 45.27 min | 5.2 µM | 
29 | COc1ccc(CNc2nc(-c3ccco3)c(Cc3ccccc3)s2)cc1 | Non-toxic | 19.97 min | 0.7 µM | 
30 | COc1ccc(CNc2nc(-c3ccc(OC)cc3)c(C)s2)cc1 | Non-toxic | 13.3 min | 9.59 µM | 
31 | COc1ccc(CNc2nc(-c3ccccc3)c(Cc3ccccc3)s2)cc1 | Non-toxic | 28.38 min | 0.18 µM | 
32 | COc1ccc(-c2nc(/N=C/c3ccc(F)cc3)sc2Cc2ccccc2)cc1 | Non-toxic | 14.58 min | > 10 µM | 
33 | COc1ccc(-c2nc(NCc3ccccc3)sc2Cc2ccccc2)cc1 | Non-toxic | 28.1 min | 0.65 µM | 
34 | COc1ccc(CN(C)c2nc(-c3ccc(OC)cc3)c(Cc3ccccc3)s2)cc1 | Non-toxic | 47.61 min | 0.37 µM | 
35 | COc1ccc(-c2nc(NCc3cc(OC)c(OC)c(OC)c3)sc2Cc2ccccc2)cc1 | Non-toxic | 17.16 min | > 10 µM | 
36 | COc1ccc(-c2nc(NCc3cccc([N+](=O)[O-])c3)sc2Cc2ccccc2)cc1 | Non-toxic | 27.61 min | 1.47 µM | 
37 | COc1ccc(CNc2nc(-c3ccc(OC)cc3)c(Cc3ccc(OC)cc3)s2)cc1 | Non-toxic | 26.12 min | > 10 µM | 
38 | COc1ccc(CNc2nc(-c3ccccc3)c(Cc3ccccc3OC)s2)cc1 | Non-toxic | 27.75 min | 0.13 µM | 

— ChEMBL document CHEMBL3351628, “2,4,5-Trisubstituted thiazole derivatives: a novel and potent class of non-nucleoside inhibitors of wild type and mutant HIV-1 reverse transcriptase” (Eur J Med Chem, 2014)
